Where “and” joins values, the source holds several entries; their conditions need not be identical. Identical values can stand only once. Positions of bridges follow the written chain, without caps; N, C: chain ends. Non-standard residues stand in square brackets, D forms with d. Residues, ends and D or L forms follow the SMILES beside them. NMePhe(4-CH2NHiPr) = CN[C@@H](Cc1ccc(CNC(C)C)cc1)C(=O)O; Phe(4-CH2NHiPr) = CC(C)NCc1ccc(C[C@H](N)C(=O)O)cc1

For assay [1], the system named is CHO-K1. The assay is described as follows: Concentration for inhibition of forskolin-stimulated cAMP accumulation in CCL39 cells. The class given is functional, cell-based, Cricetulus griseus. The method in brief:
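CCL39 cells stably expressing human sst1, seeded in poly-D-lysine-coated 96-well plates at 2 × 10^4 cells/well, grown 24 h. Preincubated 30 min at 37 °C in medium with 0.5 mM IBMX, then 30 min at 37 °C with 0.5 mM IBMX, 7.5 µM forskolin and varying peptide concentrations. Lysed; cAMP measured by scintillation proximity assay. Three independent experiments in triplicate; EC50 from concentration-response curves.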

For assay [2], the system named is CHO-K1. The assay is described as follows: Inhibition of forskolin-stimulated cAMP accumulation in CCL39 cells. It counts as functional, Cricetulus griseus. The method in brief: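 CCL39 cells stably expressing human sst1 were seeded at 2 × 10^4 cells/well on poly-D-lysine plates and grown 24 h. Cells were preincubated 30 min at 37 °C with 0.5 mM IBMX, then exposed 30 min at 37 °C to IBMX ± 7.5 µM forskolin plus graded compound concentrations. Lysate cAMP was read by scintillation proximity assay and expressed as % forskolin-stimulated level. EC50 came from three independent experiments in triplicate, with SRIF-28 as positive control.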

The target of assay [3] is Somatostatin receptor type 1 (Homo sapiens, UniProt P30872). Nature of the assay: Inhibition of [Leu8,D-Trp22,125I-Tyr25]SRIF-28 binding to human somatostatin receptor type 1.
For assay [4], the target named is Somatostatin receptor type 4 (Homo sapiens, UniProt P31391). Nature of the assay: Inhibition of [Leu8,D-Trp22,125I-Tyr25]SRIF-28 binding to human somatostatin receptor type 4.
The target in assay [5] is Somatostatin receptor type 3 (Homo sapiens, UniProt P32745). The assay is described as follows: Inhibition of [Leu8,D-Trp22,125I-Tyr25]SRIF-28 binding to human somatostatin receptor type 3.
The target of assay [6] is Somatostatin receptor type 5 (Homo sapiens, UniProt P35346). Nature of the assay: Inhibition of [Leu8,D-Trp22,125I-Tyr25]SRIF-28 binding to human somatostatin receptor type 5.
Assay [7] concerns the target Somatostatin receptor type 2 (Homo sapiens, UniProt P30874). Nature of the assay: Inhibition of [Leu8,D-Trp22,125I-Tyr25]SRIF-28 binding to human somatostatin receptor type 2.

Chain of Somatostatin receptor type 2 (P30874 whole entry): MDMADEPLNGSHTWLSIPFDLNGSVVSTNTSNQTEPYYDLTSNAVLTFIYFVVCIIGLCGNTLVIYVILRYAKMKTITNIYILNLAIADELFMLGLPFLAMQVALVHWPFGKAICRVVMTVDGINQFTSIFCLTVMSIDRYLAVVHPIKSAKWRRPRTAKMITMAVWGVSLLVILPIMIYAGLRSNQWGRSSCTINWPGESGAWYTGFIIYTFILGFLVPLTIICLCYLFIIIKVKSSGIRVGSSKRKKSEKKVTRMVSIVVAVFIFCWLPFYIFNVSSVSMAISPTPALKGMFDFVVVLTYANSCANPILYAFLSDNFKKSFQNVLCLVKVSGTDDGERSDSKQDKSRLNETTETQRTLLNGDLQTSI
Chain of Somatostatin receptor type 1 (P30872 whole entry): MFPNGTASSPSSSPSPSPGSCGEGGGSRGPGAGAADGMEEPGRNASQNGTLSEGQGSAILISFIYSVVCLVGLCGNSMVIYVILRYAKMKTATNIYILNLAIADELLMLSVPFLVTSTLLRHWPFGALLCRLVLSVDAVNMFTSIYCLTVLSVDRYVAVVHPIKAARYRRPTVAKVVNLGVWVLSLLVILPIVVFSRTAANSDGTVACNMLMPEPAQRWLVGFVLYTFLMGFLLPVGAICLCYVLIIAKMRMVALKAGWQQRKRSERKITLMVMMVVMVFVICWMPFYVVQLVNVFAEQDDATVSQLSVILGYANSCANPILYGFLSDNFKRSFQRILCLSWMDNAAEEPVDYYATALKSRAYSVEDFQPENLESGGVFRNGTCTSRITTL
Chain of Somatostatin receptor type 4 (P31391 whole entry): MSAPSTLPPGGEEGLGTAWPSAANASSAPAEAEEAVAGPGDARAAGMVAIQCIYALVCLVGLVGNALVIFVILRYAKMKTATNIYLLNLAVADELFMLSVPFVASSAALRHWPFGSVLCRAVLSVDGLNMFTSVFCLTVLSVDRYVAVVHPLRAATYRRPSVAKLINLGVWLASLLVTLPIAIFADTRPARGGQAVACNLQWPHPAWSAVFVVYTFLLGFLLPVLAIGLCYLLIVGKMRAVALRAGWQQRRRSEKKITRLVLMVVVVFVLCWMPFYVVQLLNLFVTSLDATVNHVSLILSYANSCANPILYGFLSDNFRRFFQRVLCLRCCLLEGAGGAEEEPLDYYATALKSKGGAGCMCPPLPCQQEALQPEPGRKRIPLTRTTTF
Chain of Somatostatin receptor type 3 (P32745 whole entry): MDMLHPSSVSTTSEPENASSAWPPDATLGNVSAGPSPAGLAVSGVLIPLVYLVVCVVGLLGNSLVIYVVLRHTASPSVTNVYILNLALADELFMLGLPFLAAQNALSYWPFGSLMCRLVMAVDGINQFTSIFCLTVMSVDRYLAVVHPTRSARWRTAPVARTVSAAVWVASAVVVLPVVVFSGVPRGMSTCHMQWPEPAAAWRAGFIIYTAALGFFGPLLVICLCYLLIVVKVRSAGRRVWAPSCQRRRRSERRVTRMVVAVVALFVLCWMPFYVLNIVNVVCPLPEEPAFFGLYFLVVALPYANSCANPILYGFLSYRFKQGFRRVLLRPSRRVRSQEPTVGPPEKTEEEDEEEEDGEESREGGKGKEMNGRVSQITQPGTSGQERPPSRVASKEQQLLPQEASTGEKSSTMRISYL
Chain of Somatostatin receptor type 5 (P35346 whole entry): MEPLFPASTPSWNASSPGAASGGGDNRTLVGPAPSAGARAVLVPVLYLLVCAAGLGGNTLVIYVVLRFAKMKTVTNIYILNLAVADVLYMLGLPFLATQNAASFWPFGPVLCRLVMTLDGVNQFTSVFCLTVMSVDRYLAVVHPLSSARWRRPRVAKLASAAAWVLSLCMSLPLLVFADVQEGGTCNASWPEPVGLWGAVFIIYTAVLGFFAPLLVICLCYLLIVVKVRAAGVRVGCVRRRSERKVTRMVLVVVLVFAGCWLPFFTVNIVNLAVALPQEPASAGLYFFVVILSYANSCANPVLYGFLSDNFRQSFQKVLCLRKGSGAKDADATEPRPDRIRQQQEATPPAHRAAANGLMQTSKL

`CSCC[C@H](NC(=O)[C@H](C)NC(=O)[C@@H]1CCCN1C(=O)[C@H](CC(N)=O)NC(=O)[C@H](CO)NC(=O)[C@H](CC(N)=O)NC(=O)[C@H](C)NC(=O)[C@@H](N)CO)C(=O)N[C@@H](C)C(=O)N1CCC[C@H]1C(=O)N[C@@H](CCCNC(=N)N)C(=O)N[C@@H](CCC(=O)O)C(=O)N[C@@H](CCCNC(=N)N)C(=O)N[C@@H](CCCCN)C(=O)N[C@@H](C)C(=O)NCC(=O)N[C@H]1CSSC[C@@H](C(=O)O)NC(=O)[C@H](CO)NC(=O)[C@H]([C@@H](C)O)NC(=O)[C@H](Cc2ccccc2)NC(=O)[C@H]([C@@H](C)O)NC(=O)[C@H](CCCCN)NC(=O)[C@H](Cc2c[nH]c3ccccc23)NC(=O)[C@H](Cc2ccccc2)NC(=O)[C@H](Cc2ccccc2)NC(=O)[C@H](CC(N)=O)NC(=O)[C@H](CCCCN)NC1=O` [listing 1 of 2 here]: in the assay with CHO-K1 [1], the EC50 was 0.18 nM and 0.77 nM.
`CSCC[C@H](NC(=O)[C@H](C)NC(=O)[C@@H]1CCCN1C(=O)[C@H](CC(N)=O)NC(=O)[C@H](CO)NC(=O)[C@H](CC(N)=O)NC(=O)[C@H](C)NC(=O)[C@@H](N)CO)C(=O)N[C@@H](C)C(=O)N1CCC[C@H]1C(=O)N[C@@H](CCCNC(=N)N)C(=O)N[C@@H](CCC(=O)O)C(=O)N[C@@H](CCCNC(=N)N)C(=O)N[C@@H](CCCCN)C(=O)N[C@@H](C)C(=O)NCC(=O)N[C@H]1CSSC[C@@H](C(=O)O)NC(=O)[C@H](CO)NC(=O)[C@H]([C@@H](C)O)NC(=O)[C@H](Cc2ccccc2)NC(=O)[C@H]([C@@H](C)O)NC(=O)[C@H](CCCCN)NC(=O)[C@H](Cc2c[nH]c3ccccc23)NC(=O)[C@H](Cc2ccccc2)NC(=O)[C@H](Cc2ccccc2)NC(=O)[C@H](CC(N)=O)NC(=O)[C@H](CCCCN)NC1=O` [listing 2 of 2 here]: in the assay with CHO-K1 [2], the Inhibition is >81% and >49%.
Regarding `CC(C)NCc1ccc(C[C@@H]2NC(=O)[C@H](Cc3c[nH]c4ccccc34)NC(=O)[C@H](Cc3ccccc3)NC(=O)[C@H](Cc3ccccc3)NC(=O)[C@H](CCCCN)NC(=O)[C@@H](N)CSSC[C@@H](C(=O)O)NC(=O)[C@H](CO)NC(=O)[C@H]([C@@H](C)O)NC(=O)[C@H](Cc3ccc(O)cc3)NC(=O)[C@H]([C@@H](C)O)NC2=O)cc1` (H-CKFFW[Phe(4-CH2NHiPr)]TYTSC-OH; disulfide 1-11), the IC50 in assay [3] is 15 nM; in assay [4], 384 nM; in assay [5], greater than 1000 nM; in assay [6] it was greater than 1000 nM; in assay [7], greater than 1000 nM.
Turning to `CC(C)NCc1ccc(C[C@H]2C(=O)N[C@@H]([C@@H](C)O)C(=O)N[C@@H](Cc3ccccc3)C(=O)N[C@@H]([C@@H](C)O)C(=O)N[C@@H](CO)C(=O)N[C@H](C(=O)O)CSSC[C@H](N)C(=O)N[C@@H](CCCCN)C(=O)N[C@@H](Cc3ccccc3)C(=O)N[C@@H](Cc3ccccc3)C(=O)N[C@H](Cc3c[nH]c4ccccc34)C(=O)N2C)cc1` (H-CKFF[dW][NMePhe(4-CH2NHiPr)]TFTSC-OH; disulfide 1-11), the IC50 is 10 nM in assay [3]; 226 nM in assay [4]; 1030 nM in assay [5]; greater than 1000 nM in assay [6]; greater than 1000 nM in assay [7].

The values above are taken from ChEMBL document CHEMBL1145176, “Somatostatin receptor 1 selective analogues: 2. N(alpha)-Methylated scan” (J Med Chem, 2005).
